Measured values from ChEMBL document CHEMBL1138555, “N-acylated and N,N'-diacylated imidazolidine-2-thione derivatives and N,N'-diacylated tetrahydropyrimidine-2(1H)-thione analogues: synthesis and antiproliferative activity” (Eur J Med Chem, 2009).
pIC50: −log10 of the molar value.

Columns and labels:
[1] = tested on: IGROV-1; assay: Growth inhibition of human IGROV1 cells after 48 hrs by sulforhodamine B assay; assay type: functional; conditions: IGROV-1, 48 h
In short: (§1)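 NCI screen panel. Five 10-fold concentrations from 10^-4 to 10^-8 M. Exposure for the last 48 h of a 72 h incubation. Growth estimated by sulforhodamine B protein assay. GI50 is the concentration giving 50% growth inhibition. Where that level was not reached or was exceeded, the value is given as above or below the highest or lowest concentration tested.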

[2] = tested on: T47D; assay: Growth inhibition of human T47D cells after 48 hrs by sulforhodamine B assay; assay type: functional
In short: (§2)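 NCI in vitro panel screen. Compounds tested at five 10-fold dilutions, 10^-4 to 10^-8 M. Cells in 96-well plates were exposed for the last 48 h of a 72 h incubation. Viability/growth was read by sulforhodamine B protein assay. GI50 is the concentration giving 50% growth inhibition. Values beyond the tested range are reported as greater or less than the maximum or minimum concentration.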

[3] = tested on: SN12C; assay: Growth inhibition of human SN12C cells after 48 hrs by sulforhodamine B assay; assay type: functional; in short: as §2
[4] = tested on: UACC-257; assay: Growth inhibition of human UACC257 cells after 48 hrs by sulforhodamine B assay; assay type: functional; conditions: UACC-257, 48 h; in short: as §2
[5] = tested on: OVCAR-5; assay: Growth inhibition of human OVCAR5 cells after 48 hrs by sulforhodamine B assay; assay type: functional; conditions: OVCAR-5, 48 h; in short: as §1
[6] = tested on: HOP-92; assay: Growth inhibition of human HOP92 cells after 48 hrs by sulforhodamine B assay; assay type: functional; conditions: HOP-92, 48 h; in short: as §1
[7] = tested on: CCRF-CEM; assay: Growth inhibition of human CCRF-CEM cells after 48 hrs by sulforhodamine B assay; assay type: functional; in short: as §1
[8] = tested on: SF-268; assay: Growth inhibition of human SF268 cells after 48 hrs by sulforhodamine B assay; assay type: functional; conditions: SF-268, 48 h; in short: as §1
[9] = tested on: NCI-H23; assay: Growth inhibition of human NCI-H23 cells after 48 hrs by sulforhodamine B assay; assay type: functional; conditions: NCI-H23, 48 h; in short: as §1
[10] = tested on: HCT-15; assay: Growth inhibition of human HCT15 cells after 48 hrs by sulforhodamine B assay; assay type: functional; conditions: HCT-15, 48 h; in short: as §1
[11] = tested on: NCI-H460; assay: Growth inhibition of human NCI-H460 cells after 48 hrs by sulforhodamine B assay; assay type: functional; conditions: NCI-H460, 48 h; in short: as §1
[12] = tested on: DU-145; assay: Growth inhibition of human DU145 cells after 48 hrs by sulforhodamine B assay; assay type: functional; conditions: DU-145, 48 h; in short: as §1
[13] = tested on: SNB-75; assay: Growth inhibition of human SNB75 cells after 48 hrs by sulforhodamine B assay; assay type: functional; conditions: SNB-75, 48 h; in short: as §2
[14] = tested on: OVCAR-3; assay: Growth inhibition of human OVCAR-3 cells after 48 hrs by sulforhodamine B assay; assay type: functional; conditions: OVCAR-3, 48 h; in short: as §1
[15] = tested on: NCI-H522; assay: Growth inhibition of human NCI-H522 cells after 48 hrs by sulforhodamine B assay; assay type: functional; conditions: NCI-H522, 48 h; in short: as §1
[16] = tested on: HT-29; assay: Growth inhibition of human HT-29 cells after 48 hrs by sulforhodamine B assay; assay type: functional; conditions: HT-29, 48 h; in short: as §1
[17] = tested on: HCT-116; assay: Growth inhibition of human HCT116 cells after 48 hrs by sulforhodamine B assay; assay type: functional; conditions: HCT-116, 48 h; in short: as §1
[18] = Growth inhibition of human […] cells after 48 hrs by sulforhodamine B assay; assay type: functional; in short: as §1
[19] = tested on: BT-549; assay: Growth inhibition of human BT549 cells after 48 hrs by sulforhodamine B assay; assay type: functional; conditions: BT-549, 48 h; in short: as §1
[20] = tested on: SK-MEL-2; assay: Growth inhibition of human SK-MEL-2 cells after 48 hrs by sulforhodamine B assay; assay type: functional; conditions: SK-MEL-2, 48 h; in short: as §1
[21] = tested on: MOLT-4; assay: Growth inhibition of human MOLT4 cells after 48 hrs by sulforhodamine B assay; assay type: functional; conditions: MOLT-4, 48 h; in short: as §1
[22] = tested on: HL-60(TB); assay: Growth inhibition of human HL-60(TB) cells after 48 hrs by sulforhodamine B assay; assay type: functional; conditions: HL-60, 48 h
In short: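 NCI 60-cell-line screen protocol: cells exposed to compound at five 10-fold dilutions from 10^-4 to 10^-8 M for the last 48 h of a 72 h incubation. Sulforhodamine B protein assay estimated viability/growth. GI50 (50% growth inhibition) derived; where not reached or exceeded, reported as greater or less than the highest or lowest concentration tested.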

[23] = tested on: U-251; assay: Growth inhibition of human U251 cells after 48 hrs by sulforhodamine B assay; assay type: functional; conditions: U-251, 48 h; in short: as §2
[24] = tested on: SNB-19; assay: Growth inhibition of human SNB19 cells after 48 hrs by sulforhodamine B assay; assay type: functional; conditions: SNB-19, 48 h; in short: as §2
[25] = tested on: UO-31; assay: Growth inhibition of human UO31 cells after 48 hrs by sulforhodamine B assay; assay type: functional; conditions: UO-31, 48 h; in short: as §2
[26] = tested on: HOP-62; assay: Growth inhibition of human HOP62 cells after 48 hrs by sulforhodamine B assay; assay type: functional; conditions: HOP-62, 48 h; in short: as §1
[27] = tested on: LOX IMVI; assay: Growth inhibition of human LOXIMVI cells after 48 hrs by sulforhodamine B assay; assay type: functional; in short: as §1
[28] = tested on: OVCAR-4; assay: Growth inhibition of human OVCAR4 cells after 48 hrs by sulforhodamine B assay; assay type: functional; conditions: OVCAR-4, 48 h; in short: as §1
[29] = tested on: 786-0; assay: Growth inhibition of human 786-0 cells after 48 hrs by sulforhodamine B assay; assay type: functional; conditions: 786-0, 48 h; in short: as §1
[30] = tested on: A498; assay: Growth inhibition of human A498 cells after 48 hrs by sulforhodamine B assay; assay type: functional; conditions: A498, 48 h; in short: as §1
[31] = tested on: SF-539; assay: Growth inhibition of human SF539 cells after 48 hrs by sulforhodamine B assay; assay type: functional; conditions: SF-539, 48 h; in short: as §1
[32] = tested on: OVCAR-8; assay: Growth inhibition of human OVCAR8 cells after 48 hrs by sulforhodamine B assay; assay type: functional; conditions: OVCAR-8, 48 h; in short: as §1
[33] = tested on: MT4; assay: Antiproliferative activity against human MT4 cells assessed as reduction of growth by MTT assay; assay type: functional, cell-based
In short: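 MT-4 lymphoblastoid T cells (ATCC) in RPMI 1640 with 10% FCS, penicillin/streptomycin, checked for mycoplasma. 1 × 10⁴ mock-infected cells per well with serial dilutions from a 100 mM DMSO stock. Incubated 4 days at 37 °C, viable cells counted by MTT. IC50 versus untreated controls by linear regression. Mean of three separate experiments.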

[34] = tested on: EKVX; assay: Growth inhibition of human EKVX cells after 48 hrs by sulforhodamine B assay; assay type: functional; in short: as §1
[35] = tested on: SK-MEL-28; assay: Growth inhibition of human SK-MEL-28 cells after 48 hrs by sulforhodamine B assay; assay type: functional; conditions: SK-MEL-28, 48 h; in short: as §1
[36] = tested on: RXF 393; assay: Growth inhibition of human RXF393 cells after 48 hrs by sulforhodamine B assay; assay type: functional; conditions: RXF 393, 48 h; in short: as §1
[37] = tested on: PC-3; assay: Growth inhibition of human PC3 cells after 48 hrs by sulforhodamine B assay; assay type: functional; conditions: PC-3, 48 h; in short: as §1
[38] = tested on: MCF7; assay: Growth inhibition of human MCF7 cells after 48 hrs by sulforhodamine B assay; assay type: functional; conditions: MCF7, 48 h; in short: as §1
[39] = tested on: Malme-3M; assay: Growth inhibition of human MALME-3M cells after 48 hrs by sulforhodamine B assay; assay type: functional; in short: as §1
[40] = tested on: UACC-62; assay: Growth inhibition of human UACC62 cells after 48 hrs by sulforhodamine B assay; assay type: functional; conditions: UACC-62, 48 h; in short: as §2
[41] = tested on: NCI/ADR-RES; assay: Growth inhibition of human NCI/ADR-RES cells after 48 hrs by sulforhodamine B assay; assay type: functional; in short: as §1

O=C(c1cc(Cl)cc(Cl)c1)N1CCN(C(=O)c2cc(Cl)cc(Cl)c2)C1=S
GI50 [1]: 15.3 µM | GI50 [2]: 6.5 µM | GI50 [3]: 9 µM | GI50 [4]: 15.5 µM | GI50 [5]: 22.9 µM | GI50 [6]: 3.2 µM | GI50 [7]: 3.3 µM | GI50 [8]: 14.1 µM | GI50 [9]: 14.8 µM | GI50 [10]: 13.5 µM | GI50 [11]: 20.8 µM | GI50 [12]: 10.5 µM | GI50 [13]: 14.1 µM | GI50 [14]: 10.2 µM | GI50 [15]: 3.7 µM | GI50 [16]: 22.2 µM | GI50 [17]: 16.9 µM | GI50 [18]: 1.5 µM | GI50 [19]: 22.4 µM | GI50 [20]: 16.1 µM | GI50 [21]: 3.4 µM | GI50 [22]: 3.3 µM | GI50 [23]: 12.9 µM | GI50 [24]: 19 µM | GI50 [25]: 2.3 µM | GI50 [26]: 14.3 µM | GI50 [27]: 3 µM | GI50 [28]: 18 µM | GI50 [29]: 2.9 µM | GI50 [30]: 15.5 µM | GI50 [31]: 12.8 µM | GI50 [32]: 15.3 µM | pIC50 [33]: 4.89 | GI50 [34]: 17.6 µM | GI50 [35]: 12.2 µM | GI50 [36]: 12.7 µM | GI50 [37]: 16.9 µM | GI50 [38]: 3.1 µM | GI50 [39]: 9.8 µM | GI50 [40]: 15.6 µM | GI50 [41]: 31.7 µM

O=CN1CCN(C(=O)c2ccco2)C1=S
GI50 [1]: 7.5 µM | GI50 [2]: 4 µM | GI50 [3]: 5.3 µM | GI50 [4]: 11.7 µM | GI50 [5]: 18 µM | GI50 [6]: 11.5 µM | GI50 [7]: 3.6 µM | GI50 [8]: 3.9 µM | GI50 [9]: 16.7 µM | GI50 [10]: 5.6 µM | GI50 [11]: 7.3 µM | GI50 [12]: 2.5 µM | GI50 [13]: 8.6 µM | GI50 [14]: 4.2 µM | GI50 [15]: 4 µM | GI50 [16]: 7.5 µM | GI50 [17]: 10.2 µM | GI50 [18]: 1.8 µM | GI50 [19]: 2.3 µM | GI50 [20]: 16.5 µM | GI50 [21]: 4.6 µM | GI50 [22]: 2.8 µM | GI50 [23]: 14.1 µM | GI50 [24]: 24.6 µM | GI50 [25]: 4.5 µM | GI50 [26]: 12 µM | GI50 [27]: 3.4 µM | GI50 [28]: 18.6 µM | GI50 [29]: 3.3 µM | GI50 [30]: 16.5 µM | GI50 [31]: 2.5 µM | GI50 [32]: 16.8 µM | pIC50 [33]: 5.05 | GI50 [34]: 13.7 µM | GI50 [35]: 26.2 µM | GI50 [36]: 3.3 µM | GI50 [37]: 5 µM | GI50 [38]: 2.7 µM | GI50 [39]: 8.3 µM | GI50 [40]: 5 µM | GI50 [41]: 24.5 µM

COc1cc(C(=O)N2CCN(C=O)C2=S)cc(OC)c1OC
GI50 [1]: 21.9 µM | GI50 [2]: 20.7 µM | GI50 [3]: 20.2 µM | GI50 [4]: 19.9 µM | GI50 [5]: 48.5 µM | GI50 [6]: 9.3 µM | GI50 [7]: 18.3 µM | GI50 [8]: 21.4 µM | GI50 [9]: 25.9 µM | GI50 [10]: 25.6 µM | GI50 [11]: 34 µM | GI50 [12]: 19.6 µM | GI50 [13]: 10.9 µM | GI50 [14]: 16.9 µM | GI50 [15]: 5.8 µM | GI50 [16]: 26.7 µM | GI50 [17]: 35.6 µM | GI50 [18]: 7.3 µM | GI50 [19]: 25 µM | GI50 [20]: 19.9 µM | GI50 [21]: 29.4 µM | GI50 [22]: 23.4 µM | GI50 [23]: 16.4 µM | GI50 [24]: 28.5 µM | GI50 [25]: 0.07 µM | GI50 [26]: 20 µM | GI50 [27]: 16.4 µM | GI50 [28]: 24.1 µM | GI50 [29]: 12.7 µM | GI50 [30]: 20.5 µM | GI50 [31]: 21.3 µM | GI50 [32]: 24 µM | pIC50 [33]: 4.89 | GI50 [34]: 31.8 µM | GI50 [35]: 29.5 µM | GI50 [36]: 16.1 µM | GI50 [37]: 22.2 µM | GI50 [38]: 5.5 µM | GI50 [39]: 24.3 µM | GI50 [40]: 15.8 µM | GI50 [41]: 36.1 µM
